Assay results: ChEMBL document CHEMBL1147568, “5-lipoxygenase inhibitors with histamine H(1) receptor antagonist activity” (Bioorg Med Chem Lett, 2004)

What was measured:
Histamine H1 receptor = Histamine H1 receptor (Homo sapiens, UniProt P35367); test: In vitro binding affinity towards histamine H1 receptor expressed in CHO-K1 cells; assay type: cell-based
[1] = biological target: T1, Polyunsaturated fatty acid 5-lipoxygenase (Homo sapiens, UniProt P09917); test: In vitro inhibitory activity against 5-lipoxygenase in a human whole blood assay; assay type: tissue-based
T1 sequence (P09917 whole entry): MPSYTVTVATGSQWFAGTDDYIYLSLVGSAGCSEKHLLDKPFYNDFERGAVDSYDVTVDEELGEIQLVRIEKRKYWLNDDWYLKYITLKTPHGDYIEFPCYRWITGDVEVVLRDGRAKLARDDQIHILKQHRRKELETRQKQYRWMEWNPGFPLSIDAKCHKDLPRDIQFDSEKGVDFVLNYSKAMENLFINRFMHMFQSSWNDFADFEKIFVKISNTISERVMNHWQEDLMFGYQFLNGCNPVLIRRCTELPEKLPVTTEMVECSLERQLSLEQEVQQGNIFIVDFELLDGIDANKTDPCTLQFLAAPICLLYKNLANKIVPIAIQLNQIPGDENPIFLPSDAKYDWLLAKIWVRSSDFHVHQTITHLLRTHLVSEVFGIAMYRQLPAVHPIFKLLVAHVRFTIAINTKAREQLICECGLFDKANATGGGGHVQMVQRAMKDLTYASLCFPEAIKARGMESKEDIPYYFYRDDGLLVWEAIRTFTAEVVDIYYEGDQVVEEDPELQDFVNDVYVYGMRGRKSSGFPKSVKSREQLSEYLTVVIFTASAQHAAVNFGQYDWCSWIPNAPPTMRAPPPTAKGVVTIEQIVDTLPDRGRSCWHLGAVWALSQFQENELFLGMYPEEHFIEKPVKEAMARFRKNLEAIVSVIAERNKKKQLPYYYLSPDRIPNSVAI

[2] = biological target: T2, Polyunsaturated fatty acid 5-lipoxygenase (Rattus norvegicus, UniProt P12527); test: In vitro inhibitory activity against 5-lipoxygenase in an RBL-2H3 cell lysate; assay type: cell-based
T2 sequence (P12527 whole entry): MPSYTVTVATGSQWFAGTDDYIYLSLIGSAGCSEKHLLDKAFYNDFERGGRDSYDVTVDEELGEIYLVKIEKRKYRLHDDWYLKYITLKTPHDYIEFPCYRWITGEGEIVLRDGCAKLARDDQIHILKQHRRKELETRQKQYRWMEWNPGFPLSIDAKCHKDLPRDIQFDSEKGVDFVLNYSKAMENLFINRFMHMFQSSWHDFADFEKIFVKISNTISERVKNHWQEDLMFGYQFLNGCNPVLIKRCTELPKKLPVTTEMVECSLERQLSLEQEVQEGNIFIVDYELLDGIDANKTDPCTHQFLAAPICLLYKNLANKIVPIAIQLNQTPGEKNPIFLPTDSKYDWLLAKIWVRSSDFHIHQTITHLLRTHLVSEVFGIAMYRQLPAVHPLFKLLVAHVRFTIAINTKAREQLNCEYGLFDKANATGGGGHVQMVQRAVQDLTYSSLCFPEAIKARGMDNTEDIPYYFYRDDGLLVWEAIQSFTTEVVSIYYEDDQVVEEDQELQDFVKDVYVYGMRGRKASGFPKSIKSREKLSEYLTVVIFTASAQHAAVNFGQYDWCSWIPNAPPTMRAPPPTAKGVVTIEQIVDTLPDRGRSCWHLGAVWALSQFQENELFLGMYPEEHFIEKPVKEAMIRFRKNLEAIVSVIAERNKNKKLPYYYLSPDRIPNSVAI

Rattus norvegicus = organism: Rattus norvegicus; test: Intrinsic clearance of compound against NADPH-fortified rat liver microsomes; assay type: ADME, Microsome
Outline: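 Compound incubated with NADPH-fortified rat liver microsomes to measure metabolic stability. Intrinsic clearance is reported as µL/min/mg protein.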

[3] = Permeability in Caco-2 cells of compound; assay type: ADME, cell-based; settings: human
Outline: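 Permeability measured across Caco-2 cells and reported as apparent permeability (Papp) in cm/sec.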

Chain of Histamine H1 receptor (P35367 whole entry): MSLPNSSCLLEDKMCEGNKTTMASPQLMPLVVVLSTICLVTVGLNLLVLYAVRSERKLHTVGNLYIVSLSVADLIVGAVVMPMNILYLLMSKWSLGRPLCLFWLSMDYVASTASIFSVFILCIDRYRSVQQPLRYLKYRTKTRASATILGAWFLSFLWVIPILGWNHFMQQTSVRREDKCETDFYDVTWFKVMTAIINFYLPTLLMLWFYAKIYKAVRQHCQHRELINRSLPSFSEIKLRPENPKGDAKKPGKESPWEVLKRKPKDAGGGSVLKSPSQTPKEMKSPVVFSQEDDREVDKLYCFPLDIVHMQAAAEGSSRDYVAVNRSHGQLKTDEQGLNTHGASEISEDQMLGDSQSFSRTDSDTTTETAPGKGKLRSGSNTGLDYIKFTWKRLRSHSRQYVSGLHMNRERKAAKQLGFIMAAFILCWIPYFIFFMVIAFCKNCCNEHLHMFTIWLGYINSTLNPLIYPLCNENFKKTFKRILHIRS

| SMILES | Ki (Histamine H1 receptor) [nM] | IC50 [1] [nM] | IC50 [2] [nM] | Clint (Rattus norvegicus) | Permeability [3] [cm/s] |
| --- | --- | --- | --- | --- | --- |
| NC(=O)N(O)CCC#C[C@@H]1CC[C@@H](CN2CCN([C@H](c3ccccc3)c3ccc(Cl)cc3)CC2)O1 | 50 | – | – | – | – |
| CC(C#Cc1ccc(CN2CCN([C@H](c3ccccc3)c3ccc(Cl)cc3)CC2)o1)N(O)C(N)=O (some centres undefined) | 190 | 3500 | – | – | – |
| NC(=O)N(O)CCC#Cc1ccc(CN2CCN([C@H](c3ccccc3)c3ccc(Cl)cc3)CC2)o1 | – | 420 | < 200 | 33 ul min-1 (mg of protein)-1 | 6e-06 |
| NC(=O)N(O)CCC#C[C@@H]1CC[C@@H](COc2ccc(F)cc2)O1 | – | 117 | – | – | – |
| NC(=O)N(O)CCC#Cc1ccc(CN2CCN(C(c3ccc(F)cc3)c3ccc(F)cc3)CC2)o1 | – | 170 | < 200 | – | – |
| NC(=O)N(O)CCC#C[C@H]1CC[C@H](CN2CCN([C@H](c3ccccc3)c3ccc(Cl)cc3)CC2)O1 | 180 | 510 | – | – | – |
| NC(=O)N(O)CCC#C[C@@H]1CC[C@@H](CN2CCN(C(c3ccc(F)cc3)c3ccc(F)cc3)CC2)O1 | 660 | 140 | – | – | – |
